Experimental data: ChEMBL document CHEMBL5712071, “BET bromodomain protein inhibition is a therapeutic option for medulloblastoma” (Oncotarget, 2013)
Calls of active or inactive are those of the source. No cut-off for these calls is given here.

Columns and labels:
[1] = test system: D341 cell line; test: Anti-proliferative activity against human D341 cells assessed as reduction in cell viability incubated for 72 hrs by MTT assay; format: functional, cell-based; details: D341, 72 h
Outline: (§1)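 Cells seeded in triplicate at 2 × 10^3 per well and allowed to adhere for 24h. JQ1 was given as serial dilutions in full medium, 1nM-6µM, from a 10 mM DMSO stock. Viability was read by MTT at each time point and IC50 derived from dose-response curves. Culture media were RPMI 1640/10% FCS for HD-MB3 (plus 1% NEAA), ONS-76, Daoy and UW-228, and EMEM/10% FCS for D-283 and D-341.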

[2] = test system: ONS-76; test: Anti-proliferative activity against human ONS-76 cells assessed as reduction in cell viability incubated for 96 hrs by MTT assay; format: functional, cell-based; details: ONS-76, 96 h; outline: as §1
[3] = test system: ONS-76; test: Anti-proliferative activity against human ONS-76 cells assessed as reduction in cell viability incubated for 48 hrs by MTT assay; format: functional, cell-based; details: ONS-76, 48 h; outline: as §1
[4] = test system: UW228; test: Anti-proliferative activity against human UW228 cells assessed as reduction in cell viability incubated for 120 hrs by MTT assay; format: functional, cell-based; details: UW228, 120 h; outline: as §1
[5] = target: Bromodomain-containing protein 4 (Homo sapiens) (UniProt O60885); details: D341 cell line, dose 500.0 nM, time 72.0 hrs
[6] = test system: D341 cell line; test: Induction of apoptosis in human D341 cells assessed as increase in population of cells in sub-G1 phase at 500 nM incubated for 72 hrs by ELISA; format: functional, cell-based
[7] = test system: HD-MB03; test: Induction of apoptosis in human HD-MB03 cells assessed as increase in population of cells in sub-G1 phase at 500 nM incubated for 72 hrs by ELISA; format: functional, cell-based
[8] = test system: HD-MB03; test: Anti-proliferative activity against human HD-MB03 cells assessed as reduction in cell viability incubated for 96 hrs by MTT assay; format: functional, cell-based; details: HD-MB03, 96 h; outline: as §1
[9] = test system: D341 cell line; test: Antiproliferative activity against human D341 cells at 500 nM incubated for 72 hrs by BrdU ELISA method; format: functional, cell-based
Outline: (§2)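 Cells seeded in triplicate at 2 × 10^3 per well with 24h adherence, then treated with 500 nM JQ1 or DMSO control for 72h. Proliferation was measured by BrdU incorporation ELISA. Experiments were run independently at least 3 times.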

[10] = test system: ONS-76; test: Antiproliferative activity against human ONS-76 cells at 500 nM incubated for 72 hrs by BrdU ELISA method; format: functional, cell-based; outline: as §2
[11] = test system: ONS-76; test: Induction of senescence in human ONS-76 cells assessed as increase in population of cells in G1 phase at 500 nM incubated for 72 hrs by fluorometric SA-beta-gal activity assay; format: functional, cell-based
Outline: (§3)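 Senescence read as fluorometric SA-β-gal activity. Cells seeded 2 × 10^3 per well in triplicate and allowed 24h to adhere, then exposed to 500 nM JQ1 or DMSO control for 72h. Assayed per kit protocol. Experiments repeated at least 3 times.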

[12] = test system: D283 Med; test: Anti-proliferative activity against human D283 cells assessed as reduction in cell viability incubated for 72 hrs by MTT assay; format: functional, cell-based; outline: as §1
[13] = test system: D283 Med; test: Antiproliferative activity against human D283 cells at 500 nM incubated for 72 hrs by BrdU ELISA method; format: functional, cell-based; outline: as §2
[14] = test system: HD-MB03; test: Antitumor activity against human HD-MB03 cells xenografted in female athymic (nu/nu) mouse assessed as delay in time required for tumor growth to an average of 1000 mm3 at 50 mg/kg, ip for 28 days relative to untreated control; format: functional; details: time 28 day
Outline: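 Female athymic nu/nu mice, 4 weeks old, received 2 × 10^7 HD-MB3 cells in Matrigel subcutaneously in the left flank. At 150–200 mm3 they were randomised, n=7 per group, to JQ1 50 mg/kg ip daily or vehicle for 28 days or until tumours exceeded 1000 mm3. Calipers were used, with volume = (breadth × length × height)/2. Time to 1000 mm3 was analysed by Kaplan-Meier.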

[15] = test system: D283 Med; test: Anti-proliferative activity against human D283 cells assessed as reduction in cell viability incubated for 96 hrs by MTT assay; format: functional, cell-based; outline: as §1
[16] = test system: D283 Med; test: Induction of apoptosis in human D283 cells assessed as increase in population of cells in sub-G1 phase at 500 nM incubated for 72 hrs by ELISA; format: functional, cell-based
[17] = test system: HD-MB03; test: Induction of senescence in human HD-MB03 cells assessed as increase in population of cells in G1 phase at 500 nM incubated for 72 hrs by fluorometric SA-beta-gal activity assay; format: functional, cell-based; outline: as §3
[18] = target: Bromodomain-containing protein 4 (Homo sapiens) (UniProt O60885); details: D283 Med, dose 500.0 nM, time 24.0 hrs
[19] = test system: Daoy; test: Anti-proliferative activity against human Daoy cells assessed as reduction in cell viability incubated for 72 hrs by MTT assay; format: functional, cell-based; outline: as §1
[20] = test system: UW228; test: Anti-proliferative activity against human UW228 cells assessed as reduction in cell viability incubated for 96 hrs by MTT assay; format: functional, cell-based; details: UW228, 96 h; outline: as §1
[21] = test system: D341 cell line; test: Induction of senescence in human D341 cells assessed as increase in population of cells in G1 phase at 500 nM incubated for 72 hrs by fluorometric SA-beta-gal activity assay; format: functional, cell-based; outline: as §3
[22] = test system: D341 cell line; test: Induction of apoptosis in human D341 cells assessed as increase in population of cells in G1 phase at 500 nM incubated for 72 hrs by flow cytometry; format: functional, cell-based
Outline: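 Cells were cultured with 500 nM JQ1 or DMSO control, trypsinised and washed 3 times in PBS. DNA was stained with propidium iodide for 15 min and DNA content analysed by flow cytometry to give G1 and sub-G1 fractions.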

[23] = test system: Daoy; test: Induction of apoptosis in human Daoy cells assessed as increase in population of cells in sub-G1 phase at 500 nM incubated for 72 hrs by ELISA; format: functional, cell-based
[24] = target: Bromodomain-containing protein 4 (Homo sapiens) (UniProt O60885); details: HD-MB03, dose 500.0 nM, time 72.0 hrs
[25] = test system: HD-MB03; test: Anti-proliferative activity against human HD-MB03 cells assessed as reduction in cell viability incubated for 48 hrs by MTT assay; format: functional, cell-based; details: HD-MB03, 48 h; outline: as §1
[26] = target: Bromodomain-containing protein 4 (Homo sapiens) (UniProt O60885); details: HD-MB03, dose 500.0 nM, time 6-24 hrs
[27] = test system: UW228; test: Anti-proliferative activity against human UW228 cells assessed as reduction in cell viability incubated for 48 hrs by MTT assay; format: functional, cell-based; details: UW228, 48 h; outline: as §1
[28] = test system: D341 cell line; test: Anti-proliferative activity against human D341 cells assessed as reduction in cell viability incubated for 48 hrs by MTT assay; format: functional, cell-based; details: D341, 48 h; outline: as §1
[29] = target: Bromodomain-containing protein 4 (Homo sapiens) (UniProt O60885); details: ONS-76, dose 500.0 nM, time 24.0 hrs
[30] = target: Bromodomain-containing protein 4 (Homo sapiens) (UniProt O60885); details: HD-MB03, dose 500.0 nM, time 24.0 hrs
[31] = test system: UW228; test: Induction of senescence in human UW228 cells assessed as increase in population of cells in G1 phase at 500 nM incubated for 72 hrs by fluorometric SA-beta-gal activity assay; format: functional, cell-based; outline: as §3

**Q.** Cc1sc2c(c1C)C(c1ccc(Cl)cc1)=N[C@@H](CC(=O)OC(C)(C)C)c1nnc(C)n1-2 was tested. Which IC50 [1] did it give?
**A.** 244 nM

**Q.** And the IC50 [2]?
**A.** 175 nM

**Q.** And the IC50 [3]?
**A.** 172 nM

**Q.** What about the IC50 [4] of the same molecule?
**A.** 897 nM

**Q.** And the inhibition [5]?
**A.** Active

**Q.** What about the Activity [6] of the same molecule?
**A.** Active

**Q.** What about the Activity [7] of the same molecule?
**A.** Active

**Q.** And the IC50 [8]?
**A.** 172 nM

**Q.** And the Activity [9]?
**A.** Active

**Q.** And the Activity [10]?
**A.** Active

**Q.** And the Activity [11]?
**A.** Active

**Q.** What about the IC50 [12] of the same molecule?
**A.** 477 nM

**Q.** And the Activity [13]?
**A.** Active

**Q.** What about the Time [14] of the same molecule?
**A.** 8 days

**Q.** What about the IC50 [15] of the same molecule?
**A.** 256 nM

**Q.** What about the Activity [16] of the same molecule?
**A.** Active

**Q.** And the Activity [17]?
**A.** Active

**Q.** What about the inhibition [18] of the same molecule?
**A.** Active

**Q.** And the IC50 [19]?
**A.** > 1000 nM

**Q.** What about the IC50 [20] of the same molecule?
**A.** > 1000 nM

**Q.** And the Activity [21]?
**A.** Active

**Q.** And the Activity [22]?
**A.** Active

**Q.** And the Activity [23]?
**A.** Active

**Q.** And the inhibition [24]?
**A.** Active

**Q.** And the IC50 [25]?
**A.** 364 nM

**Q.** And the inhibition [26]?
**A.** Active

**Q.** And the IC50 [27]?
**A.** > 1000 nM

**Q.** And the IC50 [28]?
**A.** 924 nM

**Q.** What about the inhibition [29] of the same molecule?
**A.** Active

**Q.** What about the inhibition [30] of the same molecule?
**A.** > 80%

**Q.** What about the Activity [31] of the same molecule?
**A.** Active
